{"source": "ChEMBL document CHEMBL1138786", "about": "“Synthesis of benzodithiol-2-yl-substituted nucleoside derivatives as lead compounds having anti-bovine viral diarrhea virus activity” (J Med Chem, 2004)", "key": {"[1]": {"experiment": "Ratio of cytotoxicity to anti BVDV activity of the compound", "design": "species or system Bos taurus", "conditions": "cattle; for selectivity ratio: read-out: CC50/EC50"}, "[2]": {"organism": "Bos taurus", "experiment": "Anti BVDV activity relative to ribavirin", "format": "functional"}, "[3]": {"experiment": "Anti BVDV activity in MDBK (Madin-darby bovine kidney) cells", "format": "functional, Bos taurus", "in_short": "(§1)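 MDBK cells in DMEM with 10% heat-inactivated horse serum, penicillin and streptomycin, seeded at 5 × 10^5 cells/ml and incubated overnight at 37 °C. Infected with about 100 focus forming units of BVDV (nose strain) in the presence of graded compound concentrations for 24 h. Monolayers washed with PBS, overlaid with medium containing bactoagar, incubated a further 24 h. Viral foci counted microscopically.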"}, "[4]": {"experiment": "Cytotoxicity in MDBK (Madin-darby bovine kidney) cells", "format": "cell-based, Bos taurus", "conditions": "cattle", "in_short": "(§2)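 Cell viability assay: MDBK cells at 2 × 10^4 per well, cultured with graded compound concentrations at 37 °C for 3 days. Viable cells measured colorimetrically with a water-soluble tetrazolium dye.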"}, "[5]": {"experiment": "Anti-bovine viral diarrhoea virus activity relative to ribavirin", "format": "functional, Bos taurus"}, "[6]": {"experiment": "Cytotoxicity in MDBK (Madin-darby bovine kidney) cells (Ribavirin EC50 0.61 and CC50 90.2)", "format": "cell-based, Bos taurus", "conditions": "cattle", "in_short": "as §2"}, "[7]": {"organism": "Bos taurus", "experiment": "Anti BVDV activity relative to ribavirin (Ribavirin EC50 0.61 and CC50 90.2)", "format": "functional"}, "[8]": {"experiment": "Anti BVDV activity in MDBK (Madin-darby bovine kidney) cells (Ribavirin EC50 0.61 and CC50 90.2)", "format": "functional, Bos taurus", "in_short": "as §1"}, "[9]": {"experiment": "Cytotoxicity in MDBK (Madin-darby bovine kidney) cells (Ribavirin EC50 1.2 and CC50 >100)", "format": "cell-based, Bos taurus", "conditions": "cattle", "in_short": "as §2"}, "[10]": {"organism": "Bos taurus", "experiment": "Anti BVDV activity relative to ribavirin (EC50 1.2 and CC50 >100)", "format": "functional"}, "[11]": {"experiment": "Anti BVDV activity in MDBK (Madin-darby bovine kidney) cells (Ribavirin EC50 1.2 and CC50 >100)", "format": "functional, Bos taurus", "in_short": "as §1"}}, "note": "Values joined by “and” are separate entries in the source; they are usually repeats but may differ in a detail not shown here. Equal entries are not always repeated."}
{"smiles": "Nc1ccn([C@H]2C[C@H](OC3Sc4ccccc4S3)[C@@H](CO)O2)c(=O)n1", "values": [{"measurement": "selectivity ratio", "setting": "[1]", "value": 1}, {"measurement": "EC50rel", "setting": "[2]", "value": 46.1}, {"measurement": "EC50", "setting": "[3]", "value": 69.1, "unit": "µM"}, {"measurement": "CC50", "setting": "[4]", "value": 69.7, "unit": "µM"}]}
{"smiles": "Nc1nc(O)c2ncn([C@@H]3O[C@H](CO)C(O)[C@@H]3OC3Sc4ccccc4S3)c2n1", "note": "(stereo partly drawn)", "values": [{"measurement": "selectivity ratio", "setting": "[1]", "value": 5.09}, {"measurement": "EC50rel", "setting": "[2]", "value": 21.5}, {"measurement": "EC50", "setting": "[3]", "value": 14.4, "unit": "µM"}, {"measurement": "CC50", "setting": "[4]", "value": 73.2, "unit": "µM"}]}
{"smiles": "Nc1ncnc2c1ncn2[C@@H]1O[C@H](CO)C(O)[C@@H]1OC1Sc2ccccc2S1", "note": "(stereo partly drawn)", "values": [{"measurement": "selectivity ratio", "setting": "[1]", "value": 1.89}, {"measurement": "EC50rel", "setting": "[2]", "value": 58.5}, {"measurement": "EC50", "setting": "[3]", "value": 39.2, "unit": "µM"}, {"measurement": "CC50", "setting": "[4]", "value": 74.3, "unit": "µM"}]}
{"smiles": "Nc1ncnc2c1ncn2[C@H]1C[C@H](OC2Sc3ccccc3S2)[C@@H](CO)O1", "values": [{"measurement": "selectivity ratio", "setting": "[1]", "value": 1.1}, {"measurement": "EC50rel", "setting": "[2]", "value": 42.5}, {"measurement": "EC50", "setting": "[3]", "value": 63.8, "unit": "µM"}, {"measurement": "CC50", "setting": "[4]", "value": 68.4, "unit": "µM"}]}
{"smiles": "COC1Sc2ccccc2S1", "values": [{"measurement": "EC50", "setting": "[3]", "value": "> 100", "unit": "µM"}, {"measurement": "CC50", "setting": "[4]", "value": "> 100", "unit": "µM"}]}
{"smiles": "O=c1ccn([C@@H]2O[C@H](CO)C(O)[C@@H]2OC2Sc3ccccc3S2)c(=O)[nH]1", "note": "(stereo partly drawn)", "values": [{"measurement": "selectivity ratio", "setting": "[1]", "value": 1.19}, {"measurement": "EC50rel", "setting": "[2]", "value": 84.6}, {"measurement": "EC50", "setting": "[3]", "value": 56.7, "unit": "µM"}, {"measurement": "CC50", "setting": "[4]", "value": 67.3, "unit": "µM"}]}
{"smiles": "NC(=O)c1ncn([C@@H]2O[C@H](CO)[C@@H](O)[C@H]2O)n1", "note": "[RIBAVIRIN]", "values": [{"measurement": "CC50/EC50", "setting": "[1]", "value": "< 150 and > 67"}, {"measurement": "EC50rel", "setting": "[2]", "value": 1}, {"measurement": "EC50rel", "setting": "[5]", "value": 1}, {"measurement": "EC50", "setting": "[3]", "value": "1.5 µM and 0.67 µM"}, {"measurement": "CC50", "setting": "[4]", "value": "> 100", "unit": "µM"}]}
{"smiles": "COC(=O)Nc1ccn([C@@H]2O[C@H](CO)C(O)[C@@H]2OC2Sc3ccccc3S2)c(=O)n1", "note": "(stereo partly drawn)", "values": [{"measurement": "selectivity ratio", "setting": "[1]", "value": 1.19}, {"measurement": "CC50", "setting": "[6]", "value": 60.1, "unit": "µM"}, {"measurement": "EC50rel", "setting": "[7]", "value": 82.5}, {"measurement": "EC50", "setting": "[8]", "value": 50.3, "unit": "µM"}]}
{"smiles": "CSc1ccccc1SCO[C@H]1C[C@H](n2cc(C)c(=O)[nH]c2=O)O[C@@H]1CO", "values": [{"measurement": "selectivity ratio", "setting": "[1]", "value": "> 1.1"}, {"measurement": "EC50rel", "setting": "[2]", "value": 59.7}, {"measurement": "EC50", "setting": "[3]", "value": 89.6, "unit": "µM"}, {"measurement": "CC50", "setting": "[4]", "value": "> 100", "unit": "µM"}]}
{"smiles": "O=c1ccn([C@@H]2O[C@H](CO)C(OC3Sc4ccccc4S3)[C@@H]2O)c(=O)[nH]1", "note": "(stereo partly drawn)", "values": [{"measurement": "selectivity ratio", "setting": "[1]", "value": 1.46}, {"measurement": "EC50rel", "setting": "[2]", "value": 75.5}, {"measurement": "EC50", "setting": "[3]", "value": 50.6, "unit": "µM"}, {"measurement": "CC50", "setting": "[4]", "value": 73.9, "unit": "µM"}]}
{"smiles": "CSc1ccccc1SCO[C@H]1C[C@H](n2cnc3c(N)ncnc32)O[C@@H]1CO", "values": [{"measurement": "EC50", "setting": "[3]", "value": "> 100", "unit": "µM"}, {"measurement": "CC50", "setting": "[4]", "value": "> 100", "unit": "µM"}]}
{"smiles": "Cc1cn([C@H]2C[C@H](OC3Sc4ccccc4S3)[C@@H](CO)O2)c(=O)[nH]c1=O", "values": [{"measurement": "selectivity ratio", "setting": "[1]", "value": 1.5}, {"measurement": "EC50rel", "setting": "[5]", "value": 31.2}, {"measurement": "EC50", "setting": "[3]", "value": 46.8, "unit": "µM"}, {"measurement": "CC50", "setting": "[4]", "value": 72.4, "unit": "µM"}]}
{"smiles": "OC[C@H]1O[C@@H](n2cnc3c(O)ncnc32)[C@@H](OC2Sc3ccccc3S2)C1O", "note": "(stereo partly drawn)", "values": [{"measurement": "selectivity ratio", "setting": "[1]", "value": 3.21}, {"measurement": "CC50", "setting": "[9]", "value": 59.2, "unit": "µM"}, {"measurement": "EC50rel", "setting": "[10]", "value": 15.3}, {"measurement": "EC50", "setting": "[11]", "value": 18.4, "unit": "µM"}]}
{"smiles": "Cc1cn([C@H]2C[C@H](OC3Sc4ccccc4S3)[C@@H](C)O2)c(=O)[nH]c1=O", "values": [{"measurement": "selectivity ratio", "setting": "[1]", "value": 0.93}, {"measurement": "EC50rel", "setting": "[2]", "value": 57.8}, {"measurement": "EC50", "setting": "[3]", "value": 86.7, "unit": "µM"}, {"measurement": "CC50", "setting": "[4]", "value": 81.3, "unit": "µM"}]}
{"smiles": "Nc1ccn([C@@H]2O[C@H](CO)C(O)[C@@H]2OC2Sc3ccccc3S2)c(=O)n1", "note": "(stereo partly drawn)", "values": [{"measurement": "selectivity ratio", "setting": "[1]", "value": 2.47}, {"measurement": "EC50rel", "setting": "[2]", "value": 42.5}, {"measurement": "EC50", "setting": "[3]", "value": 28.5, "unit": "µM"}, {"measurement": "CC50", "setting": "[4]", "value": 70.4, "unit": "µM"}]}
{"smiles": "CSc1ccccc1SCO[C@H]1C[C@H](n2ccc(N)nc2=O)O[C@@H]1CO", "values": [{"measurement": "EC50", "setting": "[3]", "value": "> 100", "unit": "µM"}, {"measurement": "CC50", "setting": "[4]", "value": "> 100", "unit": "µM"}]}
{"smiles": "CSc1ccccc1SCO[C@H]1C[C@H](n2cnc3c(O)nc(N)nc32)O[C@@H]1CO", "values": [{"measurement": "EC50", "setting": "[3]", "value": "> 100", "unit": "µM"}, {"measurement": "CC50", "setting": "[4]", "value": "> 100", "unit": "µM"}]}
{"smiles": "O=c1ccn([C@@H]2O[C@H](CO)C(OC3Sc4ccccc4S3)[C@@H]2OC2Sc3ccccc3S2)c(=O)[nH]1", "note": "(stereo partly drawn)", "values": [{"measurement": "EC50rel", "setting": "[2]", "value": "< 71.7"}, {"measurement": "EC50", "setting": "[3]", "value": "< 48", "unit": "µM"}, {"measurement": "CC50", "setting": "[4]", "value": 48, "unit": "µM"}]}
{"smiles": "Nc1nc(O)c2ncn([C@H]3C[C@H](OC4Sc5ccccc5S4)[C@@H](CO)O3)c2n1", "values": [{"measurement": "selectivity ratio", "setting": "[1]", "value": "> 1.3"}, {"measurement": "EC50rel", "setting": "[2]", "value": 52.9}, {"measurement": "EC50", "setting": "[3]", "value": 79.4, "unit": "µM"}, {"measurement": "CC50", "setting": "[4]", "value": "> 100", "unit": "µM"}]}
